{"source": "ChEMBL document CHEMBL1151848", "about": "“Aryl nucleoside H-phosphonates. Part 16: synthesis and anti-HIV-1 activity of di-aryl nucleoside phosphotriesters” (Bioorg Med Chem, 2009)", "note": "pEC50: −log10 of the molar value.", "data": [{"tested_on": "not listed separately", "experiment": "Chemical stability assessed as chemical hydrolysis half life in RPMI-1640 culture medium by HPLC analysis", "format": "physicochemical", "settings": "not given", "method_in_brief": "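Chemical hydrolysis of the compounds was followed in RPMI-1640 medium alone.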", "units": {"half-life": "h"}, "values": [{"smiles": "Cc1ccc(OP(=O)(OC[C@H]2O[C@@H](n3cc(C)c(=O)[nH]c3=O)C[C@@H]2N=[N+]=[N-])Oc2ccc(C)nc2)cn1", "half-life": 21.4}, {"smiles": "Cc1cn([C@H]2C[C@H](N=[N+]=[N-])[C@@H](COP(=O)(Oc3ccccc3)Oc3cccnc3Cl)O2)c(=O)[nH]c1=O", "note": "(stereo partly specified)", "half-life": 16.1}, {"smiles": "Cc1cn([C@H]2C[C@H](N=[N+]=[N-])[C@@H](COP(=O)(Oc3ccc(C#N)cc3)Oc3cccnc3)O2)c(=O)[nH]c1=O", "note": "(stereo partly specified)", "half-life": 2.88}, {"smiles": "Cc1ncccc1OP(=O)(OC[C@H]1O[C@@H](n2cc(C)c(=O)[nH]c2=O)C[C@@H]1N=[N+]=[N-])Oc1cccnc1C", "half-life": 17.2}]}, {"tested_on": "not listed separately", "experiment": "Selectivity index, ratio of CC50 for human MT4 cells to EC50 for HIV1 3B", "format": "toxicity, cell-based", "settings": "read-out: Ratio CC50/EC50", "values": [{"smiles": "Cc1ccc(OP(=O)(OC[C@H]2O[C@@H](n3cc(C)c(=O)[nH]c3=O)C[C@@H]2N=[N+]=[N-])Oc2ccc(C)nc2)cn1", "selectivity ratio": "> 2500"}, {"smiles": "Cc1cn([C@H]2C[C@H](N=[N+]=[N-])[C@@H](COP(=O)(Oc3ccccc3)Oc3cccnc3Cl)O2)c(=O)[nH]c1=O", "note": "(stereo partly specified)", "selectivity ratio": "> 3330"}, {"smiles": "Cc1cn([C@H]2C[C@H](N=[N+]=[N-])[C@@H](COP(=O)(Oc3ccc(C#N)cc3)Oc3cccnc3)O2)c(=O)[nH]c1=O", "note": "(stereo partly specified)", "selectivity ratio": 2900}, {"smiles": "Cc1ncccc1OP(=O)(OC[C@H]1O[C@@H](n2cc(C)c(=O)[nH]c2=O)C[C@@H]1N=[N+]=[N-])Oc1cccnc1C", "selectivity ratio": "> 5000"}]}, {"tested_on": "Human immunodeficiency virus 1", "experiment": "Antiviral activity against HIV1 3B infected in human MT4 cells assessed as protection from virus-induced cytopathogenicity after 4 days by MTT assay", "format": "functional, organism-based", "settings": "Human immunodeficiency virus 1, 3B, MT4, 96 h", "method_in_brief": "(§1)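 MT-4 cells, acutely infected at m.o.i. 0.01, were used to read inhibition of HIV-1-induced cytopathogenicity. Compounds were made as 100 mM DMSO stocks and diluted in culture medium. Viability was read by MTT. EC50 is the concentration giving 50% protection, as the mean (+SD) of three independent determinations.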", "values": [{"smiles": "Cc1ccc(OP(=O)(OC[C@H]2O[C@@H](n3cc(C)c(=O)[nH]c3=O)C[C@@H]2N=[N+]=[N-])Oc2ccc(C)nc2)cn1", "pEC50": 7.40}, {"smiles": "Cc1cn([C@H]2C[C@H](N=[N+]=[N-])[C@@H](COP(=O)(Oc3ccccc3)Oc3cccnc3Cl)O2)c(=O)[nH]c1=O", "note": "(stereo partly specified)", "pEC50": 7.52}, {"smiles": "Cc1cn([C@H]2C[C@H](N=[N+]=[N-])[C@@H](COP(=O)(Oc3ccc(C#N)cc3)Oc3cccnc3)O2)c(=O)[nH]c1=O", "note": "(stereo partly specified)", "pEC50": 7.70}, {"smiles": "Cc1ncccc1OP(=O)(OC[C@H]1O[C@@H](n2cc(C)c(=O)[nH]c2=O)C[C@@H]1N=[N+]=[N-])Oc1cccnc1C", "pEC50": 7.70}]}, {"tested_on": "Human immunodeficiency virus 1", "experiment": "Antiviral activity against non-nucleoside reverse transcriptase inhibitor-resistant HIV1 bearing reverse transcriptase A17 (K103N, Y181C) mutation infected in human MT4 cells assessed as protection from virus-induced cytopathogenicity after 4 days by MTT assay", "format": "functional, organism-based", "settings": "Human immunodeficiency virus 1, MT4, 96 h", "method_in_brief": "as §1", "values": [{"smiles": "Cc1ccc(OP(=O)(OC[C@H]2O[C@@H](n3cc(C)c(=O)[nH]c3=O)C[C@@H]2N=[N+]=[N-])Oc2ccc(C)nc2)cn1", "pEC50": 8.00}, {"smiles": "Cc1cn([C@H]2C[C@H](N=[N+]=[N-])[C@@H](COP(=O)(Oc3ccccc3)Oc3cccnc3Cl)O2)c(=O)[nH]c1=O", "note": "(stereo partly specified)", "pEC50": 8.00}, {"smiles": "Cc1cn([C@H]2C[C@H](N=[N+]=[N-])[C@@H](COP(=O)(Oc3ccc(C#N)cc3)Oc3cccnc3)O2)c(=O)[nH]c1=O", "note": "(stereo partly specified)", "pEC50": 8.05}, {"smiles": "Cc1ncccc1OP(=O)(OC[C@H]1O[C@@H](n2cc(C)c(=O)[nH]c2=O)C[C@@H]1N=[N+]=[N-])Oc1cccnc1C", "pEC50": 8.00}]}, {"tested_on": "not listed separately", "experiment": "Cytotoxicity against human MT4 cells after 96 hrs by MTT assay", "format": "cell-based", "settings": "not given", "method_in_brief": "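Exponentially growing mock-infected MT-4 cells were seeded at 1 × 10⁵ cells/ml in RPMI-1640 with 10% FCS, penicillin G and streptomycin. They were incubated with serial compound dilutions at 37 °C in humidified 5% CO₂, and viability was read by MTT after 96 h. CC50 is the concentration reducing viability by 50%, as the mean of three independent determinations.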", "units": {"CC50 at 96 h": "µM"}, "values": [{"smiles": "Cc1ccc(OP(=O)(OC[C@H]2O[C@@H](n3cc(C)c(=O)[nH]c3=O)C[C@@H]2N=[N+]=[N-])Oc2ccc(C)nc2)cn1", "CC50 at 96 h": "> 100"}, {"smiles": "Cc1cn([C@H]2C[C@H](N=[N+]=[N-])[C@@H](COP(=O)(Oc3ccccc3)Oc3cccnc3Cl)O2)c(=O)[nH]c1=O", "note": "(stereo partly specified)", "CC50 at 96 h": "≥ 100"}, {"smiles": "Cc1cn([C@H]2C[C@H](N=[N+]=[N-])[C@@H](COP(=O)(Oc3ccc(C#N)cc3)Oc3cccnc3)O2)c(=O)[nH]c1=O", "note": "(stereo partly specified)", "CC50 at 96 h": 58}, {"smiles": "Cc1ncccc1OP(=O)(OC[C@H]1O[C@@H](n2cc(C)c(=O)[nH]c2=O)C[C@@H]1N=[N+]=[N-])Oc1cccnc1C", "CC50 at 96 h": "> 100"}]}, {"tested_on": "Human immunodeficiency virus 1", "experiment": "Antiviral activity against efavirenz-resistant HIV1 infected in human MT4 cells assessed as protection from virus-induced cytopathogenicity after 4 days by MTT assay", "format": "functional, organism-based", "settings": "Human immunodeficiency virus 1, MT4, 96 h", "method_in_brief": "as §1", "values": [{"smiles": "Cc1ccc(OP(=O)(OC[C@H]2O[C@@H](n3cc(C)c(=O)[nH]c3=O)C[C@@H]2N=[N+]=[N-])Oc2ccc(C)nc2)cn1", "pEC50": 7.52}, {"smiles": "Cc1cn([C@H]2C[C@H](N=[N+]=[N-])[C@@H](COP(=O)(Oc3ccccc3)Oc3cccnc3Cl)O2)c(=O)[nH]c1=O", "note": "(stereo partly specified)", "pEC50": 8.00}, {"smiles": "Cc1cn([C@H]2C[C@H](N=[N+]=[N-])[C@@H](COP(=O)(Oc3ccc(C#N)cc3)Oc3cccnc3)O2)c(=O)[nH]c1=O", "note": "(stereo partly specified)", "pEC50": 7.52}, {"smiles": "Cc1ncccc1OP(=O)(OC[C@H]1O[C@@H](n2cc(C)c(=O)[nH]c2=O)C[C@@H]1N=[N+]=[N-])Oc1cccnc1C", "pEC50": 7.70}]}, {"tested_on": "Human immunodeficiency virus 1", "experiment": "Antiviral activity against MDR1-resistant HIV1 infected in human MT4 cells assessed as protection from virus-induced cytopathogenicity after 4 days by MTT assay", "format": "functional, organism-based", "settings": "Human immunodeficiency virus 1, MT4, 96 h", "method_in_brief": "as §1", "values": [{"smiles": "Cc1ccc(OP(=O)(OC[C@H]2O[C@@H](n3cc(C)c(=O)[nH]c3=O)C[C@@H]2N=[N+]=[N-])Oc2ccc(C)nc2)cn1", "pEC50": 6.40}, {"smiles": "Cc1cn([C@H]2C[C@H](N=[N+]=[N-])[C@@H](COP(=O)(Oc3ccccc3)Oc3cccnc3Cl)O2)c(=O)[nH]c1=O", "note": "(stereo partly specified)", "pEC50": 6.40}, {"smiles": "Cc1cn([C@H]2C[C@H](N=[N+]=[N-])[C@@H](COP(=O)(Oc3ccc(C#N)cc3)Oc3cccnc3)O2)c(=O)[nH]c1=O", "note": "(stereo partly specified)", "pEC50": 6.52}, {"smiles": "Cc1ncccc1OP(=O)(OC[C@H]1O[C@@H](n2cc(C)c(=O)[nH]c2=O)C[C@@H]1N=[N+]=[N-])Oc1cccnc1C", "pEC50": 6.70}]}, {"tested_on": "Human immunodeficiency virus 1", "experiment": "Antiviral activity against non-nucleoside reverse transcriptase inhibitor-resistant HIV1 bearing reverse transcriptase N119 (Y181C) mutation infected in human MT4 cells assessed as protection from virus-induced cytopathogenicity after 4 days by MTT assay", "format": "functional, organism-based", "settings": "Human immunodeficiency virus 1, MT4, 96 h", "method_in_brief": "as §1", "values": [{"smiles": "Cc1ccc(OP(=O)(OC[C@H]2O[C@@H](n3cc(C)c(=O)[nH]c3=O)C[C@@H]2N=[N+]=[N-])Oc2ccc(C)nc2)cn1", "pEC50": 7.30}, {"smiles": "Cc1cn([C@H]2C[C@H](N=[N+]=[N-])[C@@H](COP(=O)(Oc3ccccc3)Oc3cccnc3Cl)O2)c(=O)[nH]c1=O", "note": "(stereo partly specified)", "pEC50": 7.70}, {"smiles": "Cc1cn([C@H]2C[C@H](N=[N+]=[N-])[C@@H](COP(=O)(Oc3ccc(C#N)cc3)Oc3cccnc3)O2)c(=O)[nH]c1=O", "note": "(stereo partly specified)", "pEC50": 7.70}, {"smiles": "Cc1ncccc1OP(=O)(OC[C@H]1O[C@@H](n2cc(C)c(=O)[nH]c2=O)C[C@@H]1N=[N+]=[N-])Oc1cccnc1C", "pEC50": 7.52}]}, {"tested_on": "Human immunodeficiency virus 1", "experiment": "Antiviral activity against azidothymidine-resistant HIV1 infected in human MT4 cells assessed as protection from virus-induced cytopathogenicity after 4 days by MTT assay", "format": "functional, organism-based", "settings": "Human immunodeficiency virus 1, MT4, 96 h", "method_in_brief": "as §1", "values": [{"smiles": "Cc1ccc(OP(=O)(OC[C@H]2O[C@@H](n3cc(C)c(=O)[nH]c3=O)C[C@@H]2N=[N+]=[N-])Oc2ccc(C)nc2)cn1", "pEC50": 6.10}, {"smiles": "Cc1cn([C@H]2C[C@H](N=[N+]=[N-])[C@@H](COP(=O)(Oc3ccccc3)Oc3cccnc3Cl)O2)c(=O)[nH]c1=O", "note": "(stereo partly specified)", "pEC50": 5.92}, {"smiles": "Cc1cn([C@H]2C[C@H](N=[N+]=[N-])[C@@H](COP(=O)(Oc3ccc(C#N)cc3)Oc3cccnc3)O2)c(=O)[nH]c1=O", "note": "(stereo partly specified)", "pEC50": 6.10}, {"smiles": "Cc1ncccc1OP(=O)(OC[C@H]1O[C@@H](n2cc(C)c(=O)[nH]c2=O)C[C@@H]1N=[N+]=[N-])Oc1cccnc1C", "pEC50": 6.10}]}]}
